INS-1E rescue – rescue of cytokine-induced death in INS-1E beta cells | AID 488910 | protection from cytokine-induced ATP loss, % at 10 µM | hit rate 0.1% among 20,000 | INS-1E cytokine-induced death, ATP luminescence, 48 h; normalised: neutral wells 0, positive control 100;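 active = mean replicate protection from cytokine-induced ATP loss at least 50% and at least 75% of replicates each reaching 50%; inconclusive = meets only one of the two criteria, mean or replicate share; inactive = fails both the mean and replicate share criteria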
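assay system = INS-1E rat insulinoma cells | amount = 8000 cells per well | medium = phenol-red-free RPMI with 5% fetal bovine serum | doses = one compound concentration, pin transfer | timing = 48 h cytokine plus compound treatment, 10 min reagent incubation | also added = IL-1β, TNF-α and IFN-γ cytokine mix | signal = CellTiter-Glo luminescence measuring cellular ATP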
T cruzi HTS – blocks T. cruzi growth inside host cells. intracellular Trypanosoma cruzi in host cells, plate reader. hit rate 4.9% among 22,000. activity score (inhibition), % at 5.01 µM. AID 651903; in the data active = activity score above about 55%; inconclusive = no clear call, values can overlap the other calls;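 also: parasites and compound incubated about four days before reading; 0% = median of neutral control wells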
YB-1 expression – YB-1 expression inhibition; U2OS, qRT-PCR YB-1 vs CDIP delta delta Cp, 16 h; stronger effect = higher value; zero = DMSO, each unit about twofold; hit rate 0.37% among 30,000; AID 434959; delta delta Cp (YB-1 minus CDIP) (no concentration beside the values);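 active = delta delta Cp rounded down to an integer at or above 3, about 3 SD of DMSO wells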;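 also: higher means less YB-1 transcript or more CDIP transcript relative to DMSO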
Active calls of the source: *; ? = inconclusive; · = not tested or not shown. The full list was thinned out, with hits kept by preference.

SMILES	INS-1E rescue	T cruzi HTS	YB-1 expression
C[C@H]1CN([C@@H](C)CO)C(=O)c2cccc(NC(=O)CCCCCC(=O)Nc3ccccc3N)c2O[C@H]1CN(C)Cc1ccc(Cl)c(Cl)c1	8.9	70.0*	-0.948
Cc1cccc(N=Cc2c(O)n(-c3ccccc3)c(=O)c3ccccc23)c1	·	·	-0.0285
C[C@@H]1CN([C@@H](C)CO)C(=O)Cc2cc(NC(=O)Nc3ccc(C(F)(F)F)cc3)ccc2O[C@@H]1CN(C)S(=O)(=O)c1ccccc1	-11.2	75.3*	-0.456
CC(C)NC(=O)N(C)C[C@@H]1OCCCC[C@@H](C)Oc2ccc(NC(=O)Nc3ccc(C(F)(F)F)cc3)cc2C(=O)N([C@H](C)CO)C[C@@H]1C	-0.2	-10.7	0.464
C[C@@H]1CCCCO[C@@H](CN(C)Cc2ccccc2)[C@@H](C)CN([C@H](C)CO)C(=O)c2cc(NC(=O)Nc3ccccc3)ccc2O1	-13.2	48.2	-0.796
COc1ccc(-n2c(=S)[nH]c3cc(C(=O)NC4CCCC(C)C4C)ccc3c2=O)c(OC)c1 (stereo not drawn)	·	·	-1.11
C[C@H](CO)N1C[C@H](C)[C@H](CN(C)Cc2ccc(Cl)c(Cl)c2)Oc2ccc(NC(=O)Nc3ccccc3)cc2CC1=O	-33.6	74.8*	0.224
COc1ccc(-c2coc3c(OC)c(OC)ccc3c2=O)cc1	·	·	-0.717
C[C@@H]1CCCCO[C@H](CN(C)C(=O)Nc2ccccc2)[C@@H](C)CN([C@H](C)CO)C(=O)c2cc(NC(=O)Nc3ccc(C(F)(F)F)cc3)ccc2O1	-44.1	70.2*	0.484
Cc1ccc(S(=O)(=O)Nc2ccc3c(c2)CC(=O)N([C@H](C)CO)C[C@@H](C)[C@@H](CN(C)S(=O)(=O)c2cccs2)O3)cc1	-10.4	67.6*	0.155
O=S(=O)(N[C@@H]1CCCN(Cc2cccc(OCCO)c2)C1)c1ccccc1	·	·	0.213
C[C@H]1CN([C@@H](C)CO)C(=O)c2cccc(NC(=O)Nc3ccc(C(F)(F)F)cc3)c2O[C@@H]1CN(C)S(=O)(=O)c1ccc(F)cc1	-18.5	21.2	0.151
O=C(CCCCC(=O)N/N=C/c1cccnc1Cl)NO	17.0	2.3	-0.47
C[C@@H]1CN([C@@H](C)CO)C(=O)c2cccc(NC(=O)C3CC3)c2O[C@@H]1CN(C)C(=O)Nc1ccc2c(c1)OCO2	13.6	-6.7	3.7*
C[C@H]1CN([C@@H](C)CO)C(=O)Cc2cc(NC(=O)Nc3ccc(F)cc3)ccc2O[C@@H]1CN(C)Cc1ccc(C(F)(F)F)cc1	-54.9	83.8*	-0.157
C[C@H](CO)N1C[C@H](C)[C@H](CN(C)Cc2ccc(Cl)c(Cl)c2)Oc2ccc(NC(=O)C3CCCCC3)cc2C1=O	-18.8	3.6	-0.347
C[C@H](CO)N1C[C@H](C)[C@H](CN(C)C)Oc2ncc(-c3ccc(F)cc3)cc2C1=O	·	64.7*	0.0677
O=C(CCCCCC(=O)Nc1ccccc1O)N/N=C/c1cc(Br)c(O)c(Br)c1	3.3	-2.9	0.0819
CCN1C(=O)/C(=C/C=C2\Sc3ccc(Cl)cc3N2C)SC1=S	·	·	-0.306
CCCCCCCC(=O)CCc1ccc(O)c(OC)c1	·	·	1.4
Cc1onc(-c2ccccc2Cl)c1C1=NCCO1	·	·	-0.18
Cc1ccccc1/C=N/NC(=O)CCCCCCC(=O)Nc1ccccc1O	0.9	5.1	-0.37
C[C@@H]1CN([C@@H](C)CO)C(=O)c2cc(NS(=O)(=O)c3ccccc3)ccc2O[C@@H]1CN(C)Cc1ccc(C(F)(F)F)cc1	-6.7	4.6	-0.435
C[C@@H]1CN([C@H](C)CO)C(=O)Cc2cc(NS(=O)(=O)c3ccccc3)ccc2O[C@@H]1CN(C)S(=O)(=O)c1ccccc1	5.0	52.7	-0.107
C[C@@H]1CCCCO[C@@H](CN(C)C(=O)c2ccccc2)[C@@H](C)CN([C@H](C)CO)C(=O)c2cc(NC(=O)Nc3ccc(C(F)(F)F)cc3)ccc2O1	-2.4	67.8*	-0.265
SMILES	INS-1E rescue	T cruzi HTS	YB-1 expression
CN(C)/C=C/C(=O)c1ccsc1	·	·	-0.0856
C[C@@H]1CCCCO[C@H](CN(C)C(=O)Nc2ccc(C(F)(F)F)cc2)[C@@H](C)CN([C@H](C)CO)C(=O)c2cc(NC(=O)Nc3ccc4c(c3)OCO4)ccc2O1	-22.3	59.1*	0.122
C[C@@H]1CN([C@H](C)CO)C(=O)c2cc(NS(=O)(=O)c3ccc(Cl)cc3)ccc2O[C@@H]1CN(C)Cc1ccc(-c2ccccc2)cc1	-31.5	24.4	-0.14
Cc1ccc(S(=O)(=O)N(C)C[C@H]2Oc3c(NC(=O)c4nc5ccccc5s4)cccc3C(=O)N([C@H](C)CO)C[C@@H]2C)cc1	-17.5	88.9*	-0.503
C[C@@H]1CCCCO[C@H](CN(C)C(=O)Nc2cccc3ccccc23)[C@@H](C)CN([C@H](C)CO)C(=O)c2cc(NS(=O)(=O)c3ccc(Cl)cc3)ccc2O1	-1.6	66.2*	14.9*
COc1ccc(S(=O)(=O)Nc2ccc3c(c2)C(=O)N([C@H](C)CO)C[C@H](C)[C@@H](CN(C)C(=O)Nc2ccc(C(F)(F)F)cc2)OCCCC[C@@H](C)O3)cc1	-6.6	37.4	-0.653
C[C@H]1CN([C@@H](C)CO)C(=O)Cc2cc(NC(=O)Nc3ccc(C(F)(F)F)cc3)ccc2O[C@@H]1CN(C)S(=O)(=O)c1ccccc1	7.8	-5.1	0.381
C[C@@H]1CCCCO[C@@H](CN(C)C(=O)Nc2cccc3ccccc23)[C@@H](C)CN([C@H](C)CO)C(=O)c2cc(NC(=O)Nc3ccc(C(F)(F)F)cc3)ccc2O1	-2.7	-21.0	0.0979
COC(=O)c1ccc(Oc2ccc(Cl)cc2Cl)o1	·	·	0.0463
C[C@@H]1CN([C@H](C)CO)C(=O)Cc2cc(NS(=O)(=O)c3ccccc3)ccc2O[C@@H]1CN(C)S(=O)(=O)c1ccc(Cl)cc1	0.5	68.2*	-0.0101
C[C@@H]1CN([C@@H](C)CO)C(=O)Cc2cc(NC(=O)Nc3ccc(C(F)(F)F)cc3)ccc2O[C@@H]1CN(C)CC1CCCCC1	-45.9	77.0*	0.208
COc1cc(/C=C/c2cc(O)cc(O)c2)ccc1O[C@@H]1O[C@H](CO)[C@@H](O)[C@H](O)[C@H]1O	·	·	-0.594
C[C@@H]1CN([C@H](C)CO)C(=O)c2cccc(NC(=O)Nc3ccc(C(F)(F)F)cc3)c2O[C@@H]1CN(C)C(=O)Nc1ccc(C(F)(F)F)cc1	-111.6	74.7*	-0.296
COc1c(C)c(OCC=C(C)C)cc(CO)c1CO	·	·	0.00401
C[C@H](CO)N1C[C@H](C)[C@H](CN(C)Cc2ccc(C(F)(F)F)cc2)Oc2ccc(NS(=O)(=O)c3ccccc3)cc2CC1=O	1.9	5.9	-0.218
C[C@H]1CN([C@@H](C)CO)C(=O)Cc2cc(NC(=O)Cc3ccccc3)ccc2O[C@H]1CN(C)Cc1ccc(Cl)c(Cl)c1	-27.0	56.9*	0.256
C[C@@H]1CCCCO[C@H](CN(C)Cc2ccc(Cl)c(Cl)c2)[C@@H](C)CN([C@H](C)CO)C(=O)c2cc(NC(=O)c3ccccc3)ccc2O1	3.3	34.8	-0.49
